# Data: ChEMBL document CHEMBL3217692, “Synthesis and cytotoxicity evaluation of novel pyrido[3,4-d]pyrimidine derivatives as potential anticancer agents” (2012)
# Key:
# Type in all cases: functional
# [1] = test system: NCI-H522; assay: Cytotoxicity against human NCI-H522 cells assessed as cell growth at 10 uM after 48 hrs by sulforhodamine B assay relative to control; conditions: NCI-H522, 48 h, read-out: Activity
# Outline: (§1)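 Adherent cells were grown in RPMI 1640 with 5% FBS and 2 mM L-glutamine, seeded at 5000–40 000 cells/well by doubling time, and held 24 h at 37 °C, 5% CO2 before drug. Time-zero plates were TCA-fixed. Compound in DMSO, single dose 10 μM, 48 h. Cells were fixed with cold TCA (final 10%, 60 min, 4 °C) and stained with 0.4% SRB. Bound dye was dissolved in 10 mM Tris base and read at 515 nm. Percent growth was derived from time-zero, control and treated absorbances.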
# [2] = test system: U-251; assay: Cytotoxicity against human U251 cells assessed as cell growth at 10 uM after 48 hrs by sulforhodamine B assay relative to control; conditions: U-251, 48 h, read-out: Activity
# Outline: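 NCI-60 single-dose screen. Cells were grown in RPMI 1640 with 5% FBS and 2 mM L-glutamine, seeded at 5000–40 000 cells/well according to doubling time, and pre-incubated 24 h at 37 °C, 5% CO2. Time-zero plates were TCA-fixed at dosing. Compound in DMSO was given at 10 μM for 48 h. Cells were then fixed in cold TCA, stained with 0.4% SRB, solubilised in 10 mM Tris base and read at 515 nm. Growth % was calculated from time-zero, control and treated absorbances.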
# [3] = test system: PC-3; assay: Cytotoxicity against human PC3 cells assessed as cell growth at 10 uM after 48 hrs by sulforhodamine B assay relative to control; conditions: PC-3, 48 h, read-out: Activity; outline: as §1
# [4] = test system: DU-145; assay: Cytotoxicity against human DU145 cells assessed as cell growth at 10 uM after 48 hrs by sulforhodamine B assay relative to control; conditions: DU-145, 48 h, read-out: Activity; outline: as §1
# [5] = test system: LOX IMVI; assay: Cytotoxicity against human LOXIMVI cells assessed as cell growth at 10 uM after 48 hrs by sulforhodamine B assay relative to control; conditions: read-out: Activity; outline: as §1
# [6] = Cytotoxicity against human Hs 578T cells assessed as cell growth at 10 uM after 48 hrs by sulforhodamine B assay relative to control; conditions: read-out: Activity; outline: as §1
# [7] = Cytotoxicity against human EKVX cells assessed as cell growth at 10 uM after 48 hrs by sulforhodamine B assay relative to control; conditions: read-out: Activity; outline: as §1
# [8] = test system: HT-29; assay: Cytotoxicity against human HT-29 cells assessed as cell growth at 10 uM after 48 hrs by sulforhodamine B assay relative to control; conditions: HT-29, 48 h, read-out: Activity; outline: as §1
# [9] = test system: MDA-MB-231; assay: Cytotoxicity against human MDA-MB-231 cells assessed as cell growth at 10 uM after 48 hrs by sulforhodamine B assay relative to control; conditions: MDA-MB-231, 48 h, read-out: Activity; outline: as §1
# [10] = test system: NCI-H226; assay: Cytotoxicity against human NCI-H226 cells assessed as cell growth at 10 uM after 48 hrs by sulforhodamine B assay relative to control; conditions: NCI-H226, 48 h, read-out: Activity; outline: as §1
# [11] = Cytotoxicity against human OVCAR8 cells assessed as cell growth at 10 uM after 48 hrs by sulforhodamine B assay relative to control; conditions: OVCAR-8, 48 h, read-out: Activity; outline: as §1
# [12] = test system: SR; assay: Cytotoxicity against human SR cells assessed as cell growth at 10 uM after 48 hrs by sulforhodamine B assay relative to control; conditions: read-out: Activity
# Outline: (§2)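 Suspension lines were cultured in RPMI 1640 with 5% FBS and 2 mM L-glutamine, plated at 5000–40 000 cells/well and preincubated 24 h (37 °C, 5% CO2). Compound in DMSO was given at a single 10 μM dose for 48 h. Settled cells were fixed with 80% TCA (final 16%), then stained with SRB and read at 515 nm. Growth percentage was taken relative to time-zero and untreated control absorbances.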
# [13] = test system: NCI-H460; assay: Cytotoxicity against human NCI-H460 cells assessed as cell growth at 10 uM after 48 hrs by sulforhodamine B assay relative to control; conditions: NCI-H460, 48 h, read-out: Activity; outline: as §1
# [14] = test system: HOP-62; assay: Cytotoxicity against human HOP62 cells assessed as cell growth at 10 uM after 48 hrs by sulforhodamine B assay relative to control; conditions: HOP-62, 48 h, read-out: Activity; outline: as §1
# [15] = test system: Malme-3M; assay: Cytotoxicity against human MALME-3M cells assessed as cell growth at 10 uM after 48 hrs by sulforhodamine B assay relative to control; conditions: read-out: Activity; outline: as §1
# [16] = test system: RXF 393; assay: Cytotoxicity against human RXF393 cells assessed as cell growth at 10 uM after 48 hrs by sulforhodamine B assay relative to control; conditions: RXF 393, 48 h, read-out: Activity; outline: as §1
# [17] = test system: RPMI-8226; assay: Cytotoxicity against human RPMI8226 cells assessed as cell growth at 10 uM after 48 hrs by sulforhodamine B assay relative to control; conditions: RPMI-8226, 48 h, read-out: Activity; outline: as §2
# [18] = Cytotoxicity against human OVCAR5 cells assessed as cell growth at 10 uM after 48 hrs by sulforhodamine B assay relative to control; conditions: OVCAR-5, 48 h, read-out: Activity; outline: as §1
# [19] = test system: COLO 205; assay: Cytotoxicity against human COLO205 cells assessed as cell growth at 10 uM after 48 hrs by sulforhodamine B assay relative to control; conditions: COLO 205, 48 h, read-out: Activity; outline: as §1
# [20] = test system: SN12C; assay: Cytotoxicity against human SN12C cells assessed as cell growth at 10 uM after 48 hrs by sulforhodamine B assay relative to control; conditions: read-out: Activity; outline: as §1
# [21] = test system: MOLT-4; assay: Cytotoxicity against human MOLT4 cells assessed as cell growth at 10 uM after 48 hrs by sulforhodamine B assay relative to control; conditions: MOLT-4, 48 h, read-out: Activity; outline: as §2
# [22] = test system: IGROV-1; assay: Cytotoxicity against human IGROV1 cells assessed as cell growth at 10 uM after 48 hrs by sulforhodamine B assay relative to control; conditions: IGROV-1, 48 h, read-out: Activity; outline: as §1
# [23] = test system: K562; assay: Cytotoxicity against human K562 cells assessed as cell growth at 10 uM after 48 hrs by sulforhodamine B assay relative to control; conditions: K562, 48 h, read-out: Activity; outline: as §2
# [24] = test system: NCI-H23; assay: Cytotoxicity against human NCI-H23 cells assessed as cell growth at 10 uM after 48 hrs by sulforhodamine B assay relative to control; conditions: NCI-H23, 48 h, read-out: Activity; outline: as §1
# [25] = test system: CAKI-1; assay: Cytotoxicity against human CAKI-1 cells assessed as cell growth at 10 uM after 48 hrs by sulforhodamine B assay relative to control; conditions: CAKI-1, 48 h, read-out: Activity; outline: as §1
# [26] = test system: M14; assay: Cytotoxicity against human M14 cells assessed as cell growth at 10 uM after 48 hrs by sulforhodamine B assay relative to control; conditions: M14, 48 h, read-out: Activity; outline: as §1
# [27] = test system: NCI-H322M; assay: Cytotoxicity against human NCI-H322M cells assessed as cell growth at 10 uM after 48 hrs by sulforhodamine B assay relative to control; conditions: read-out: Activity; outline: as §1
# [28] = test system: MCF7; assay: Cytotoxicity against human MCF7 cells assessed as cell growth at 10 uM after 48 hrs by sulforhodamine B assay relative to control; conditions: MCF7, 48 h, read-out: Activity; outline: as §1
compound,measurement,setting,value
COc1nccc2c(-c3cccc(F)c3)nc(N)nc12,growth at 10 µM,[1],78.6%
same,growth at 10 µM,[2],94.9%
same,growth at 10 µM,[3],93%
same,growth at 10 µM,[4],110%
same,growth at 10 µM,[5],101%
same,growth at 10 µM,[6],103%
same,growth at 10 µM,[7],104%
same,growth at 10 µM,[8],96.4%
same,growth at 10 µM,[9],107%
same,growth at 10 µM,[10],98.2%
same,growth at 10 µM,[11],85.6%
same,growth at 10 µM,[12],111%
same,growth at 10 µM,[13],112%
same,growth at 10 µM,[14],104%
same,growth at 10 µM,[15],115%
same,growth at 10 µM,[16],101%
same,growth at 10 µM,[17],107%
same,growth at 10 µM,[18],96%
same,growth at 10 µM,[19],109%
same,growth at 10 µM,[20],115%
same,growth at 10 µM,[21],77.8%
same,growth at 10 µM,[22],117%
same,growth at 10 µM,[23],95.2%
same,growth at 10 µM,[24],104%
same,growth at 10 µM,[25],104%
same,growth at 10 µM,[26],118%
same,growth at 10 µM,[27],112%
same,growth at 10 µM,[28],39.2%
